Experimental data taken from ChEMBL document CHEMBL1123189, “4-Aroyl-1,3-dihydro-2H-imidazol-2-ones: a new class of cardiotonic agents. 2. Effect of 4-pyridoyl substituents and related compounds” (1986).

How the values were obtained:
Type in all cases: functional, Canis lupus familiaris
[1] = system: Canis familiaris; experiment: Compound was tested for inotropic activity by measuring the concentration required to increase heart rate by 15% in the anesthetized dog after intravenous administration
Method in brief: (§1)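 Anesthetized dogs, one compound per animal, stabilized at least 30 min after surgery. Contractile force from a Walton-Brodie strain gauge arch sutured to the left ventricle, heart rate from lead II EKG, aortic pressure via femoral cannula. Readings at 5- to 10-min intervals before and after iv injection of at least three doses, with return to baseline between doses. Equieffective doses extrapolated from dose-response curves; means with 95% confidence intervals.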

[2] = system: Canis familiaris; experiment: Compound was tested for inotropic activity by measuring the concentration required to mean blood pressure by 20% in the anesthetized dog after intravenous administration; method in brief: as §1
[3] = system: Canis familiaris; experiment: Compound was tested for inotropic activity by measuring the concentration required to increase cardiac contractile force by 30% in the anesthetized dog after intravenous administration; method in brief: as §1

Question: With `Cc1[nH]c(O)nc1C(=O)c1ccncc1` as the compound, how does the Equieffective dose [1] read?
Answer: 3.37 mg/kg

Question: What about the Equieffective dose [2] of the same compound?
Answer: 2.58 mg/kg

Question: What about the Equieffective dose [3] of the same compound?
Answer: 0.13 mg/kg

Question: `Cc1[nH]c(O)nc1C(=O)c1cccnc1` was tested. Which Equieffective dose [1] did it give?
Answer: >3 mg/kg

Question: And the Equieffective dose [2]?
Answer: >3 mg/kg

Question: And the Equieffective dose [3]?
Answer: 0.64 mg/kg

Question: `CCc1[nH]c(O)nc1C(=O)c1cc[n+]([O-])cc1` was tested. Which Equieffective dose [1] did it give?
Answer: >1 mg/kg

Question: And the Equieffective dose [2]?
Answer: >1 mg/kg

Question: What about the Equieffective dose [3] of the same compound?
Answer: >1 mg/kg

Question: With `CCc1[nH]c(O)nc1C(=O)c1cccnc1Cl` as the compound, how does the Equieffective dose [1] read?
Answer: >3 mg/kg

Question: What about the Equieffective dose [2] of the same compound?
Answer: >3 mg/kg

Question: And the Equieffective dose [3]?
Answer: 0.31 mg/kg

Question: What does the source list for `Cc1[nH]c(O)nc1C(=O)c1ccccn1`?
Answer: Equieffective dose [1]: 3.29 mg/kg; Equieffective dose [2]: 1.91 mg/kg; Equieffective dose [3]: 1.57 mg/kg

Question: How did the Equieffective dose [1] turn out when `Cc1[nH]c(O)nc1C(=O)c1cccnc1Cl` was run?
Answer: 5.1 mg/kg

Question: What about the Equieffective dose [2] of the same compound?
Answer: >10 mg/kg

Question: And the Equieffective dose [3]?
Answer: 0.47 mg/kg

Question: Which Equieffective dose [1] does the source give for `CCc1[nH]c(O)nc1C(=O)c1cccnc1` here?
Answer: >3 mg/kg

Question: And the Equieffective dose [2]?
Answer: >3 mg/kg

Question: And the Equieffective dose [3]?
Answer: 0.22 mg/kg

Question: Which Equieffective dose [1] does the source give for `CCCc1[nH]c(O)nc1C(=O)c1ccncc1` here?
Answer: 3.38 mg/kg

Question: What about the Equieffective dose [2] of the same compound?
Answer: >3 mg/kg

Question: What about the Equieffective dose [3] of the same compound?
Answer: 1.7 mg/kg

Question: `CCc1[nH]c(O)nc1C(=O)c1cnccc1Cl` was tested. Which Equieffective dose [1] did it give?
Answer: 11.8 mg/kg

Question: And the Equieffective dose [2]?
Answer: 7.03 mg/kg

Question: And the Equieffective dose [3]?
Answer: 0.56 mg/kg

Question: How did the Equieffective dose [1] turn out when `CCc1[nH]c(O)nc1C(=O)c1ccccn1` was run?
Answer: 0.83 mg/kg

Question: And the Equieffective dose [2]?
Answer: >3 mg/kg

Question: And the Equieffective dose [3]?
Answer: 0.2 mg/kg

Question: `CCc1[nH]c(=O)[nH]c1C(=O)c1ccncc1` [PIROXIMONE] was tested. Which Equieffective dose [1] did it give?
Answer: 0.42 mg/kg

Question: What about the Equieffective dose [2] of the same compound?
Answer: 1.7 mg/kg

Question: What about the Equieffective dose [3] of the same compound?
Answer: 0.07 mg/kg
